From ChEMBL document CHEMBL4385593, “Design, synthesis and biological evaluation of novel benzothiadiazine derivatives as potent PI3Kδ-selective inhibitors for treating B-cell-mediated malignancies” (Eur J Med Chem, 2019)

Key:
[1] = target: PI3-kinase p110-delta/p85-alpha (Homo sapiens, UniProt O00329); experiment: Inhibition of His-tagged recombinant human PI3K p110delta/p85alpha using lipid substrate incubated for 2 hrs by ADP-Glo assay; format: protein-complex assay
SU-DHL-6 = experiment: Growth inhibition of human SU-DHL6 cells incubated for 72 hrs by CellTiter-Glo assay; format: functional; conditions: SU-DHL-6, 72 h
How it was run: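 SU-DHL-6 cells were seeded at 1 × 10^4 per well and exposed to compound or medium alone for 72 h. Viability was measured by CellTiter-Glo luminescence, and GI50 was derived by curve fitting.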

[2] = target: Phosphatidylinositol 4,5-bisphosphate 3-kinase catalytic subunit gamma isoform (Homo sapiens, UniProt P48736); experiment: Inhibition of His-tagged recombinant human full length PI3K p110gamma expressed in baculovirus expression system using lipid substrate incubated for 2 hrs by ADP-Glo assay
[3] = target: PI3-kinase p110-alpha/p85-alpha (Homo sapiens, UniProt P42336); experiment: Inhibition of His-tagged recombinant human full length PI3K p110alpha/p85alpha expressed in baculovirus expression system using lipid substrate incubated for 60 mins by kinase-Glo reagent based luminescence assay
Homo sapiens [4] = species: Homo sapiens; experiment: Selectivity ratio of IC50 for His-tagged recombinant human full length PI3K p110gamma to IC50 for His-tagged recombinant human PI3K p110delta/p85alpha
Homo sapiens [5] = species: Homo sapiens; experiment: Selectivity ratio of IC50 for His6-tagged recombinant full length human N-terminal PI3Kbeta to IC50 for His-tagged recombinant human PI3K p110delta/p85alpha
Homo sapiens [6] = species: Homo sapiens; experiment: Selectivity ratio of IC50 for His-tagged recombinant human full length PI3K p110alpha/p85alpha to IC50 for His-tagged recombinant human PI3K p110delta/p85alpha
[7] = target: Phosphatidylinositol 4,5-bisphosphate 3-kinase catalytic subunit beta isoform (Homo sapiens, UniProt P42338); experiment: Inhibition of His6-tagged recombinant full length human N-terminal PI3Kbeta expressed in baculovirus infected Sf21 cells using lipid substrate incubated for 2 hrs by ADP-Glo assay
[8] = AUC (0 to t) in Sprague-Dawley rat at 2 mg/kg, iv by LC/MS/MS analysis; format: ADME, organism-based; conditions: in vivo
How it was run: (§1)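 Male SD rats, three per group, dosed iv at 2 mg/kg or orally at 10 mg/kg. iv dose was a 0.4 mg/mL solution in 5% DMSO/10% Solutol/10% EtOH/75% saline. Oral dose was a 1 mg/mL suspension in 2% DMSO/98% MC (0.5%). Terminal orbital blood was taken into EDTA-2K under isoflurane at set time points. Plasma levels were measured by LC/MS/MS.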

[9] = Volume of distribution at steady state in Sprague-Dawley rat at 2 mg/kg, iv by LC/MS/MS analysis; format: ADME, organism-based; conditions: in vivo, read-out: Vdss; how it was run: as §1
[10] = Oral bioavailability in Sprague-Dawley rat at 10 mg/kg by LC/MS/MS analysis; format: ADME, organism-based; conditions: in vivo; how it was run: as §1
[11] = AUC (0 to t) in Sprague-Dawley rat at 10 mg/kg, po by LC/MS/MS analysis; format: ADME, organism-based; conditions: in vivo; how it was run: as §1
[12] = Half life in Sprague-Dawley rat at 2 mg/kg, iv by LC/MS/MS analysis; format: ADME, organism-based; conditions: in vivo; how it was run: as §1
[13] = Half life in Sprague-Dawley rat at 10 mg/kg, po by LC/MS/MS analysis; format: ADME, organism-based; conditions: in vivo; how it was run: as §1
[14] = Cmax in Sprague-Dawley rat at 10 mg/kg, po by LC/MS/MS analysis; format: ADME, organism-based; set-up: dose 10 mg/kg, route oral; conditions: in vivo; how it was run: as §1
[15] = Clearance in Sprague-Dawley rat at 2 mg/kg, iv by LC/MS/MS analysis; format: ADME, organism-based; conditions: in vivo

PI3-kinase p110-alpha/p85-alpha, sequence (P27986 whole entry): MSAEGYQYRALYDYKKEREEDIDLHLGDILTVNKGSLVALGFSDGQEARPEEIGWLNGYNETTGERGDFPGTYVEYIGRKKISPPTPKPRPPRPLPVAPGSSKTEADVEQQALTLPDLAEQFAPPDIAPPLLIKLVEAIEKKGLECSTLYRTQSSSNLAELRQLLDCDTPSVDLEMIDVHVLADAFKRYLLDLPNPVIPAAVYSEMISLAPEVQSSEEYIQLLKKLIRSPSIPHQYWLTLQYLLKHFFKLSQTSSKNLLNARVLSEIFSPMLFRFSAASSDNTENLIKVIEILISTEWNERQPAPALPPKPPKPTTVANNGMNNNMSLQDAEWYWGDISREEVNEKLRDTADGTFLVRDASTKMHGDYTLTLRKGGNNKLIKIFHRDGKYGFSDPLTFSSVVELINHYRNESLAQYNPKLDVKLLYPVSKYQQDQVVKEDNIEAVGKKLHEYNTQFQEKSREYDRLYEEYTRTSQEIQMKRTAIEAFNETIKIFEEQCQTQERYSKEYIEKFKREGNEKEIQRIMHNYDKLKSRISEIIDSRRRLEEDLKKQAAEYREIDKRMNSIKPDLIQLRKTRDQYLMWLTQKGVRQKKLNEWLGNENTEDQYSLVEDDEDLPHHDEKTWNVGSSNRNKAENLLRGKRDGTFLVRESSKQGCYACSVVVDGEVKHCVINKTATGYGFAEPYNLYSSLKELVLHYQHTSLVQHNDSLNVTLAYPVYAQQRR
PI3-kinase p110-alpha/p85-alpha, sequence (P42336 whole entry): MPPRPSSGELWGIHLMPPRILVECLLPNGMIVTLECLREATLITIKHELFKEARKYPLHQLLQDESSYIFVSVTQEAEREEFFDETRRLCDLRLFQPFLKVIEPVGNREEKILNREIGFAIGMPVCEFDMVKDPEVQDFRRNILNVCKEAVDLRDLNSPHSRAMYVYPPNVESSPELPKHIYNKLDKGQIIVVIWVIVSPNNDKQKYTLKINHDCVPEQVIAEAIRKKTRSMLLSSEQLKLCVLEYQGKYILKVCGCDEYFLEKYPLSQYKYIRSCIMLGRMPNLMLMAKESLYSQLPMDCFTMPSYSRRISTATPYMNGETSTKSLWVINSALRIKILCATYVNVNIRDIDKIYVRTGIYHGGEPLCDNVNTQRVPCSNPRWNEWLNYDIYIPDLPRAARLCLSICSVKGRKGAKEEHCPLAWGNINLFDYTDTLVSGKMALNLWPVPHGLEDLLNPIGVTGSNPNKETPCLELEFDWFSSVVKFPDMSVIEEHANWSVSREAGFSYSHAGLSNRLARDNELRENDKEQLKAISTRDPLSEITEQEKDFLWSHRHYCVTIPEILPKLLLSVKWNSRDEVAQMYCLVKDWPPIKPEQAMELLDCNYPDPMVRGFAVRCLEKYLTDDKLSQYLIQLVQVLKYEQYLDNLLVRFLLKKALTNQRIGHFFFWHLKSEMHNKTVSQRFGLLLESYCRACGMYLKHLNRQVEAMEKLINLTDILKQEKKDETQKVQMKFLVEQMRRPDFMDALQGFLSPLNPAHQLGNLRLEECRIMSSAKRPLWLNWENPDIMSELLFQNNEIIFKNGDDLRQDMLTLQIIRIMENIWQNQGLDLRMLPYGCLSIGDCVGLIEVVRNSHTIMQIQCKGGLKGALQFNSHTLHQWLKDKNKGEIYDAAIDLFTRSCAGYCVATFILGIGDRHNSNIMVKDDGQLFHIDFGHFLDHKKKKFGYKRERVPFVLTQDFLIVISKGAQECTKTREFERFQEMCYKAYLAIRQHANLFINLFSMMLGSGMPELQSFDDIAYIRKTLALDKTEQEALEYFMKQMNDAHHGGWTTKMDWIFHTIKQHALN
PI3-kinase p110-delta/p85-alpha, sequence (P27986 whole entry): as the sequence (P27986 whole entry) above
PI3-kinase p110-delta/p85-alpha, sequence (O00329 whole entry): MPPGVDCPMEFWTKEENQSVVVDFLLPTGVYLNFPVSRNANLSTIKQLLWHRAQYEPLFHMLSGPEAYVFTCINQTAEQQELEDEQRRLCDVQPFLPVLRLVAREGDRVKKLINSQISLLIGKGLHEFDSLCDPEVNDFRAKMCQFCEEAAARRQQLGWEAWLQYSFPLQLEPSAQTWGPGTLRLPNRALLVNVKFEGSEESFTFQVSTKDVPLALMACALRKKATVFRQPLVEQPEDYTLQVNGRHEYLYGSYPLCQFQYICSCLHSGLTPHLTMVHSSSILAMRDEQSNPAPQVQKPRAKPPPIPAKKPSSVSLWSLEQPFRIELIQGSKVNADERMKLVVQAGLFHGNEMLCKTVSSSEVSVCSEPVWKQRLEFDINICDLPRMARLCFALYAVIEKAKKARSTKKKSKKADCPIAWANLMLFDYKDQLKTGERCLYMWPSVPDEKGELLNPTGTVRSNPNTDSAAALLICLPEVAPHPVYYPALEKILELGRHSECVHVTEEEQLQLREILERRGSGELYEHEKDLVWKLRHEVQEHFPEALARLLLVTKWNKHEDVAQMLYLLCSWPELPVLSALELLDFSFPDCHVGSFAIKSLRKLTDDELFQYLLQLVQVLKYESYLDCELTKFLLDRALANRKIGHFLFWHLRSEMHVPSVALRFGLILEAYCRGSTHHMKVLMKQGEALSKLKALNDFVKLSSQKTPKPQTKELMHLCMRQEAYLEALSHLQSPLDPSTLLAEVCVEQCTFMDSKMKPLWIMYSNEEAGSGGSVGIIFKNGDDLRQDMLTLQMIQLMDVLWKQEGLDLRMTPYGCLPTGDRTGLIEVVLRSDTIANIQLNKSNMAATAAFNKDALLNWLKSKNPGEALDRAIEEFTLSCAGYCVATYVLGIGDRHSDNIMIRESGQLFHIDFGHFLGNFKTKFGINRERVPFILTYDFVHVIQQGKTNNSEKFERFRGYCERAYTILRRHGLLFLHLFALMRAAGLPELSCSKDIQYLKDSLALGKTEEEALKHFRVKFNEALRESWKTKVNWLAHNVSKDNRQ
Phosphatidylinositol 4,5-bisphosphate 3-kinase catalytic subunit gamma isoform, sequence (P48736 whole entry, canonical isoform): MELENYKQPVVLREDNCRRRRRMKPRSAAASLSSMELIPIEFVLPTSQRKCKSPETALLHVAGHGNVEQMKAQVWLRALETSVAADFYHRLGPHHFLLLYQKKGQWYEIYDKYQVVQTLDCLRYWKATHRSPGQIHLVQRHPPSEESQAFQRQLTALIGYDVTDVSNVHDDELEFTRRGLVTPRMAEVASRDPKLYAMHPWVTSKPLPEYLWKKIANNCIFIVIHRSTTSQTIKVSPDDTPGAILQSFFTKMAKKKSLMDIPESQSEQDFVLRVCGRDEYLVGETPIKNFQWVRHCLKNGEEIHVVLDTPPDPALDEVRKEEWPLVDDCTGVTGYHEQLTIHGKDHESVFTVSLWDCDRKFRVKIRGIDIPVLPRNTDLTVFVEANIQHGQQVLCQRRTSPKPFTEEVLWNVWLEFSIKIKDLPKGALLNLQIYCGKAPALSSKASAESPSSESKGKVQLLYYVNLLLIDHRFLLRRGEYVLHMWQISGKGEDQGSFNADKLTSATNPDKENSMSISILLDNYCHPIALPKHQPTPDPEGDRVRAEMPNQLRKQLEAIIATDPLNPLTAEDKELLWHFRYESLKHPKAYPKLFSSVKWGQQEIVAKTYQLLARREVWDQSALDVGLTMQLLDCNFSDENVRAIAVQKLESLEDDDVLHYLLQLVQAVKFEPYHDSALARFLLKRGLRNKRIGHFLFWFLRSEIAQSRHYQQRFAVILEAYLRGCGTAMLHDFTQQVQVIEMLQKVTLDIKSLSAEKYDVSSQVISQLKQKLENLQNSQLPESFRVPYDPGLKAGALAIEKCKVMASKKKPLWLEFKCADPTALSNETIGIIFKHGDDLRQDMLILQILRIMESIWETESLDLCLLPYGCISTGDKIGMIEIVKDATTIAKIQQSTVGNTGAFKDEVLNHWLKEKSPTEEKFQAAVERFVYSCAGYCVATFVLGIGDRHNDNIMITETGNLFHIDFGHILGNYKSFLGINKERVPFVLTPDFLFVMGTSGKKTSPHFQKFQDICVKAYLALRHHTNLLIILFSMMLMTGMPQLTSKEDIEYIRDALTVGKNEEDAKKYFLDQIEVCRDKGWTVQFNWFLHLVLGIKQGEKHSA
Phosphatidylinositol 4,5-bisphosphate 3-kinase catalytic subunit beta isoform, sequence (P42338 whole entry, canonical isoform): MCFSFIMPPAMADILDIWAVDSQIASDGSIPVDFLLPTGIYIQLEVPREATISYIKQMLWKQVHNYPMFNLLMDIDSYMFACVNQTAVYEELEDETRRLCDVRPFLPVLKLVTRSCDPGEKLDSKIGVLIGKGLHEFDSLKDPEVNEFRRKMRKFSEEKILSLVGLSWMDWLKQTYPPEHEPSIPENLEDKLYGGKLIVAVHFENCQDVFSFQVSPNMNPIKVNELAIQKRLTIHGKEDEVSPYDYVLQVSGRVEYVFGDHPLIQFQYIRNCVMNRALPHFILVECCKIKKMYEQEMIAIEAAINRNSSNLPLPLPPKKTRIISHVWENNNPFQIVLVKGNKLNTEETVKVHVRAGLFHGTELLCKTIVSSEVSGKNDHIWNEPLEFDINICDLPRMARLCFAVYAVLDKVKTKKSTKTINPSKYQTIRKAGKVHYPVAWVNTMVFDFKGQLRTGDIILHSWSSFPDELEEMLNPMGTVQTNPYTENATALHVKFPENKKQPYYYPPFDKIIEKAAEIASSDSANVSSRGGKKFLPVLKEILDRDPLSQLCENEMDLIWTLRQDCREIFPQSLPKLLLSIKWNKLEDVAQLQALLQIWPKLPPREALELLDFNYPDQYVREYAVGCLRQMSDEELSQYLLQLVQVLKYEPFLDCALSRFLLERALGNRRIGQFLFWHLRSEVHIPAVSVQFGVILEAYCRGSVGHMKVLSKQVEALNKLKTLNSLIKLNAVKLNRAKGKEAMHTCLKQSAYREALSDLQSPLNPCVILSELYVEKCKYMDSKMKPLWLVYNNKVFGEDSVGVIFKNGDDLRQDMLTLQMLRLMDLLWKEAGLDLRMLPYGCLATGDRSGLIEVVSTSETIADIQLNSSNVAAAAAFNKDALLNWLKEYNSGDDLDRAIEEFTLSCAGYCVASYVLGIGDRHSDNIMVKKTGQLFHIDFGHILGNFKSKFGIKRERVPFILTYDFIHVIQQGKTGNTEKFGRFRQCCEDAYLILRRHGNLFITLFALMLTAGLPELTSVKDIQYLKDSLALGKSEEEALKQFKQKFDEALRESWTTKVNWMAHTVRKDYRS

`CC(Nc1ncnc(N)c1C#N)C1=Nc2ccccc2S(=O)(=O)N1c1ccccc1` (stereo not drawn) showed an IC50 [1] of 15 nM and a GI50 (SU-DHL-6) of 3500 nM.
`CC(C1=Nc2ccccc2S(=O)(=O)N1c1ccccc1)n1cnc2c(N)ncnc21` (stereo not drawn) gave an IC50 [1] of 68 nM and a GI50 (SU-DHL-6) of 23100 nM.
`CC(Nc1ncnc2[nH]cnc12)C1=Nc2ccccc2S(=O)(=O)N1c1cccc(C(F)(F)F)c1` (stereo not drawn) showed an IC50 [1] greater than 3000 nM.
Compound `CC(Nc1ncnc2[nH]cnc12)C1=Nc2ccccc2S(=O)(=O)N1c1ccccc1` (stereo not drawn) has an IC50 [1] of 344 nM.
For `C[C@@H](Nc1ncnc(N)c1C#N)C1=Nc2cccc(Cl)c2S(=O)(=O)N1c1ccccc1`, the IC50 [1] was 7 nM, the IC50 [2] was 112 nM and the IC50 [3] was greater than 5000 nM. For the same compound, the Ratio IC50 (Homo sapiens [4]) was 16, the GI50 (SU-DHL-6) was 70.3 nM and the Ratio IC50 (Homo sapiens [5]) was 24. The Ratio IC50 (Homo sapiens [6]) was greater than 714 and the IC50 [7] was 169 nM.
`C[C@H](Nc1ncnc(N)c1C#N)C1=Nc2cccc(Cl)c2S(=O)(=O)N1c1ccccc1` showed an IC50 [1] of less than 0.32 nM, an IC50 [2] of 100 nM and an IC50 [3] of 996 nM. For the same compound, the Ratio IC50 (Homo sapiens [4]) was greater than 313, the GI50 (SU-DHL-6) was 15.9 nM and the Ratio IC50 (Homo sapiens [5]) was greater than 172. For the same compound, the Ratio IC50 (Homo sapiens [6]) was greater than 3110 and the IC50 [7] was 55 nM.
For `CCC(C1=Nc2ccccc2S(=O)(=O)N1c1ccc(F)cc1)n1cnc2c(N)ncnc21` (stereo not drawn), the IC50 [1] was greater than 3000 nM.
In the case of `CCC(Nc1ncnc2[nH]cnc12)C1=Nc2ccccc2S(=O)(=O)N1c1ccc(OC(F)(F)F)cc1` (stereo not drawn), the IC50 [1] is reported as greater than 3000 nM.
`CC(=O)O[C@H]1C(=O)[C@@]2(C)[C@H]([C@H](OC(=O)c3ccccc3)[C@]3(O)C[C@H](OC(=O)[C@H](O)[C@@H](NC(=O)c4ccccc4)c4ccccc4)C(C)=C1C3(C)C)[C@]1(OC(C)=O)CO[C@@H]1C[C@@H]2O` [PACLITAXEL] gave a GI50 (SU-DHL-6) of 1.9 nM.
For `CC(C1=Nc2ccccc2S(=O)(=O)N1c1ccc(F)cc1)n1cnc2c(N)ncnc21` (stereo not drawn), the IC50 [1] was 628 nM.
Work on `CC(Nc1nc(F)nc2[nH]cnc12)C1=Nc2ccccc2S(=O)(=O)N1c1ccccc1` (stereo not drawn) yielded an IC50 [1] of 92 nM and a GI50 (SU-DHL-6) of 4690 nM.
Work on `CC(Nc1ncnc2[nH]cnc12)C1=Nc2ccccc2S(=O)(=O)N1c1ccc(F)cc1` (stereo not drawn) yielded an IC50 [1] of 2000 nM.
`C[C@@H](Nc1ncnc2[nH]cnc12)C1=Nc2cccc(Cl)c2S(=O)(=O)N1c1ccccc1` gave an IC50 [1] of 62 nM, an IC50 [2] of 1910 nM and an IC50 [3] greater than 5000 nM. For the same compound, the Ratio IC50 (Homo sapiens [4]) was 31, the GI50 (SU-DHL-6) was 190 nM and the Ratio IC50 (Homo sapiens [5]) was 64. For the same compound, the Ratio IC50 (Homo sapiens [6]) was greater than 81 and the IC50 [7] was 3990 nM.
Compound `CCC(Nc1ncnc2[nH]cnc12)C1=Nc2ccccc2S(=O)(=O)N1c1ccc(OC)c(OC)c1` (stereo not drawn) has an IC50 [1] greater than 3000 nM.
For `CCC(Nc1ncnc2[nH]cnc12)C1=Nc2cccc(Cl)c2S(=O)(=O)N1c1ccccc1` (stereo not drawn), the IC50 [1] was 81 nM and the GI50 (SU-DHL-6) was 2190 nM.
`CCC(Nc1ncnc(N)c1C#N)C1=Nc2cccc(Cl)c2S(=O)(=O)N1c1ccccc1` (stereo not drawn) showed an IC50 [1] of 12 nM and a GI50 (SU-DHL-6) of 1680 nM.
`CCC(Nc1ncnc2[nH]cnc12)C1=Nc2ccccc2S(=O)(=O)N1c1cccc(C(F)(F)F)c1` (stereo not drawn) gave an IC50 [1] greater than 3000 nM.
`CC(C1=Nc2ccccc2S(=O)(=O)N1c1cccnc1)n1cnc2c(N)ncnc21` (stereo not drawn) gave an IC50 [1] of 623 nM.
Compound `CCC(C1=Nc2ccccc2S(=O)(=O)N1c1ccc(OC(F)(F)F)cc1)n1cnc2c(N)ncnc21` (stereo not drawn) has an IC50 [1] greater than 3000 nM.
For `CC(Nc1ncnc2[nH]cnc12)C1=Nc2ccccc2S(=O)(=O)N1c1cccnc1` (stereo not drawn), the IC50 [1] was 921 nM.
Compound `CC(Nc1ncnc(N)c1C#N)C1=Nc2cccc(Cl)c2S(=O)(=O)N1c1ccccc1` (stereo not drawn) has an IC50 [1] of 3.2 nM and a GI50 (SU-DHL-6) of 187 nM.
With `CC(Nc1ncnc2[nH]cnc12)C1=Nc2cccc(Cl)c2S(=O)(=O)N1c1ccccc1` (stereo not drawn) the IC50 [1] was 9.8 nM and the GI50 (SU-DHL-6) was 770 nM.
Work on `CCC(Nc1ncnc2[nH]cnc12)C1=Nc2cccc(F)c2S(=O)(=O)N1c1ccccc1` (stereo not drawn) yielded an IC50 [1] greater than 3000 nM.
Work on `CC(C1=Nc2cccc(F)c2S(=O)(=O)N1c1ccccc1)n1cnc2c(N)ncnc21` (stereo not drawn) yielded an IC50 [1] of 54 nM and a GI50 (SU-DHL-6) of 7200 nM.
Work on `CC[C@H](Nc1ncnc2[nH]cnc12)c1nc2cccc(F)c2c(=O)n1-c1ccccc1` [IDELALISIB] yielded an AUC(0-t) [8] of 1400 ng·h/mL, a Vd [9] of 0.884 L/kg and a GI50 (SU-DHL-6) of 124 nM. It also gave a bioavailability [10] of 45.8%, an AUC(0-t) [11] of 3190 ng·h/mL and a half-life [12] of 31.1 min. For the same compound, the half-life [13] was 61.8 min and the Cmax [14] was 2320 ng/mL.
Work on `CC(Nc1ncnc(N)c1C#N)C1=Nc2cccc(F)c2S(=O)(=O)N1c1ccccc1` (stereo not drawn) yielded an IC50 [1] of 35 nM and a GI50 (SU-DHL-6) of 1220 nM.
With `C[C@H](Nc1ncnc2[nH]cnc12)C1=Nc2cccc(Cl)c2S(=O)(=O)N1c1ccccc1` the AUC(0-t) [8] was 1400 ng·h/mL, the IC50 [1] was 4.6 nM and the clearance [15] was 25.8 mL/min/kg. It also gave an IC50 [2] of 156 nM, an IC50 [3] of 3640 nM and a Vd [9] of 0.853 L/kg. It also gave a Ratio IC50 (Homo sapiens [4]) of 34, a GI50 (SU-DHL-6) of 33.2 nM and a bioavailability [10] of 29.2%. It also gave a Ratio IC50 (Homo sapiens [5]) of 167, an AUC(0-t) [11] of 2010 ng·h/mL and a half-life [12] of 31.1 min. It also gave a Ratio IC50 (Homo sapiens [6]) of 791, an IC50 [7] of 766 nM and a half-life [13] of 72 min. For the same compound, the Cmax [14] was 643 ng/mL.
`CCC(Nc1nc(F)nc2[nH]cnc12)C1=Nc2cccc(F)c2S(=O)(=O)N1c1ccccc1` (stereo not drawn) gave an IC50 [1] of 383 nM.
Compound `CC(Nc1nc(Cl)nc2[nH]cnc12)C1=Nc2ccccc2S(=O)(=O)N1c1ccccc1` (stereo not drawn) has an IC50 [1] of 1200 nM.
`CCC(Nc1ncnc(N)c1C#N)C1=Nc2cccc(F)c2S(=O)(=O)N1c1ccccc1` (stereo not drawn) gave an IC50 [1] of 141 nM and a GI50 (SU-DHL-6) of 10500 nM.
